The M2OR odorant receptor database

Experiments:
Conditions in all cases: stereoisomer not certain
OR4C13 (Homo sapiens) = OR4C13 (Homo sapiens) (UniProt Q8NGP0)
Method in brief: (§1)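 Values were gathered from published papers (main text and supplementary material), with extra details requested from the original authors when needed, and checked for typos and inconsistencies. Each receptor–molecule pair is called responsive (active) if the original authors judged the measured signal statistically different from baseline, and non-responsive (inactive) otherwise. Assay methods varied by source, often transient mammalian cell-line luciferase assays. Recorded details include cell line, G-protein, co-transfected protein and tags.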

OR4C15 (Homo sapiens) = OR4C15 (Homo sapiens) (UniProt Q8NGM1)
Method in brief: as §1

OR4C16 (Homo sapiens) = biological target: T1, OR4C16 (Homo sapiens) (UniProt Q8NGL9)
T1 sequence (whole entry): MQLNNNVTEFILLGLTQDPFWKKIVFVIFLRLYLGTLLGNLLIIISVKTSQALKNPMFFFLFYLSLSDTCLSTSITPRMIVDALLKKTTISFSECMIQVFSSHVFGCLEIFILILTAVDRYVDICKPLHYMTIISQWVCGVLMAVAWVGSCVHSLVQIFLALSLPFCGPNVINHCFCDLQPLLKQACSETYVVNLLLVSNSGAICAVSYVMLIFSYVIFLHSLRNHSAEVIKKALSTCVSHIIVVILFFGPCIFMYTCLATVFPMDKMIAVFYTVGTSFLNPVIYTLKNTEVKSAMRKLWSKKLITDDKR
Method in brief: as §1

OR4C3 (Homo sapiens) = OR4C3 (Homo sapiens) (UniProt Q8NH37)
Method in brief: as §1

OR4C45 (Homo sapiens) [1] = biological target: T2, OR4C45 (Homo sapiens) (UniProt A6NMZ5)
T2 sequence (whole entry): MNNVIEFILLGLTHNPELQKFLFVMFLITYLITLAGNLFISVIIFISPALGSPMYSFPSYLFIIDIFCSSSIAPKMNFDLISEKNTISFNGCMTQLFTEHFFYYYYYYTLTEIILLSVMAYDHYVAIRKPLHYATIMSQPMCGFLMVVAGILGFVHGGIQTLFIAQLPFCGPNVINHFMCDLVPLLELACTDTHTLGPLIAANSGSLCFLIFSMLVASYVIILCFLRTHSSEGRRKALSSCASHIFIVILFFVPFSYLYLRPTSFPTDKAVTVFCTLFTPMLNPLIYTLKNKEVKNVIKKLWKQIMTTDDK
Method in brief: as §1

OR4C46 (Homo sapiens) = OR4C46 (Homo sapiens) (UniProt A6NHA9)
Method in brief: as §1

OR4C5 (Homo sapiens) = OR4C5 (Homo sapiens) (UniProt Q8NGB2)
Method in brief: as §1

OR4C6 (Homo sapiens) = OR4C6 (Homo sapiens) (UniProt Q8NH72)
Method in brief: as §1

OR4C3 = test system: OR4C3
Method in brief: as §1

OR4C45 (Homo sapiens) [2] = biological target: OR4C45 (Homo sapiens) (UniProt A6NMZ5); remark: listed apart in the source
Method in brief: as §1
Target sequence in this assay (A6NMZ5 whole entry): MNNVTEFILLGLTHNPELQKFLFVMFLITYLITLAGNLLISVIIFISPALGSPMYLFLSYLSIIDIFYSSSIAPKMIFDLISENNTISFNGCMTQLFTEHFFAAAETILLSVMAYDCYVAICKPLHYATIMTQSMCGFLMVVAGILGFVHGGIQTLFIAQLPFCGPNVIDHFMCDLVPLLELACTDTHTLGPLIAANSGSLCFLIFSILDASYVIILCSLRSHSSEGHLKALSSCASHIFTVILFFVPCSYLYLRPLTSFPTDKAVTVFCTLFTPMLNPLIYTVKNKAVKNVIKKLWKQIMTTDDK

Measured: odorant receptor agonist call

Sequence of OR4C3 (as listed by the source): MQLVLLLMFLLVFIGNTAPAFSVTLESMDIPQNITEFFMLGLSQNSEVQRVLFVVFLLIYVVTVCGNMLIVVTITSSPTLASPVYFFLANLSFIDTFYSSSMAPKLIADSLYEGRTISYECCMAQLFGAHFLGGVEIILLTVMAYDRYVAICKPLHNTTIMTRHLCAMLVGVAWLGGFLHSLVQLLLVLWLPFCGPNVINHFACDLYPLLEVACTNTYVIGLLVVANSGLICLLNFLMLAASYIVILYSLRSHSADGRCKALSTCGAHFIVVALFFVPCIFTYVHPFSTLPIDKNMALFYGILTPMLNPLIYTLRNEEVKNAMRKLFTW
Sequence of OR4C15 (Homo sapiens) (Q8NGM1 whole entry): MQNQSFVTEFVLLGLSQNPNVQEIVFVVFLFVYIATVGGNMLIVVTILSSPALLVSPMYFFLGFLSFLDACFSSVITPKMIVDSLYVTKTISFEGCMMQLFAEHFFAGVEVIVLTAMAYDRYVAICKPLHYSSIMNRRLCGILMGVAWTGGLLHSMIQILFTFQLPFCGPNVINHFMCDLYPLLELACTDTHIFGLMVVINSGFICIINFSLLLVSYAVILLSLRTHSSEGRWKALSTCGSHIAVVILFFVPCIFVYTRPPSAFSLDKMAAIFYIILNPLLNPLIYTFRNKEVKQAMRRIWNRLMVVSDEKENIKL
Sequence of OR4C5 (Homo sapiens) (Q8NGB2 whole entry): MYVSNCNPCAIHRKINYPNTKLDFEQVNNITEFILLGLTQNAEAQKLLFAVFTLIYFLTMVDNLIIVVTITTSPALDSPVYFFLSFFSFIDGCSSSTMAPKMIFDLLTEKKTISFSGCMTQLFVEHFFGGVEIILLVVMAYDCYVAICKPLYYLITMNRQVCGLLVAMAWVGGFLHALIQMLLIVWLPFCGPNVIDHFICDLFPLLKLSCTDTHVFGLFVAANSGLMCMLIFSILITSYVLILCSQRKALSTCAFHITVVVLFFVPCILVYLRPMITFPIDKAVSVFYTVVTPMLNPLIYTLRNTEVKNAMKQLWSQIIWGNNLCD
Sequence of OR4C6 (Homo sapiens) (Q8NH72 whole entry): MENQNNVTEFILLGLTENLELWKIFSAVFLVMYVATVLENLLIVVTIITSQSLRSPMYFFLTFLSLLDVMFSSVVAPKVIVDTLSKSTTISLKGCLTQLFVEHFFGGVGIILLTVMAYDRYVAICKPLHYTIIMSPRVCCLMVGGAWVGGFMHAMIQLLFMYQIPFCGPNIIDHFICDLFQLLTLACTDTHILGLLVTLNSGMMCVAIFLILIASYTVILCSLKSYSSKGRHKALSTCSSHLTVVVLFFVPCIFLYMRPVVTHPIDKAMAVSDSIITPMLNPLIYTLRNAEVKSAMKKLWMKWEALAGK
Sequence of OR4C13 (Homo sapiens) (Q8NGP0 whole entry): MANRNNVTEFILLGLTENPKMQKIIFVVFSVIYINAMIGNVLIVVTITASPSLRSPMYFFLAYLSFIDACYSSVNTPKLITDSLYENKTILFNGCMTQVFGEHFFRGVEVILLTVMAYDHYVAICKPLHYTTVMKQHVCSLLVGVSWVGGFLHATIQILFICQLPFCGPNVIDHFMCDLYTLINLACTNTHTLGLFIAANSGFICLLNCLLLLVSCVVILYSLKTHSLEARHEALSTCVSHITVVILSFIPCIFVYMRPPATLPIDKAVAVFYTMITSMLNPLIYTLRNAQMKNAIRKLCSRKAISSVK
Sequence of OR4C3 (Homo sapiens) (Q8NH37 whole entry): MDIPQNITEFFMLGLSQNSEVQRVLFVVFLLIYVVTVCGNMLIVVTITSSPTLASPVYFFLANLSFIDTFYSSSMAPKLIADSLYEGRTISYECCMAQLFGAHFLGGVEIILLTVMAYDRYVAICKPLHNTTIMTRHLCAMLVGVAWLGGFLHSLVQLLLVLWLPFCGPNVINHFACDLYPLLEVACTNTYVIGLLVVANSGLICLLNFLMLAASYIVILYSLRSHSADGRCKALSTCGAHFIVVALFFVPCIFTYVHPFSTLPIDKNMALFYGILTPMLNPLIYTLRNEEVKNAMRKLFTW
Sequence of OR4C46 (Homo sapiens) (A6NHA9 whole entry): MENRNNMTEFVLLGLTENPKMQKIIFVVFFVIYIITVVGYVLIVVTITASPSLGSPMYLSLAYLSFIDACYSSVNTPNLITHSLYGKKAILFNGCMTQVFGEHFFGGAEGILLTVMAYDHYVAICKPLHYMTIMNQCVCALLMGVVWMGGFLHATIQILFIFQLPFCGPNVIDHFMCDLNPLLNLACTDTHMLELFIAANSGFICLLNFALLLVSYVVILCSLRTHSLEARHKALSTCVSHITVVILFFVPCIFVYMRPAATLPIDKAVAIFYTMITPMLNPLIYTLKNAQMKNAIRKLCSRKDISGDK

CCC(S)C(C)CO (centres undefined)
not listed: OR4C3 | OR4C45 (Homo sapiens) [2]
inactive: all other assays above

CC1=C(O)C(=O)OC1C (centres undefined)
not listed: OR4C15 (Homo sapiens) | OR4C3 (Homo sapiens) | OR4C45 (Homo sapiens) [1]
inactive: all other assays above

CC1=NC(C)C(C)S1 (centres undefined)
not listed: OR4C15 (Homo sapiens) | OR4C3 (Homo sapiens) | OR4C45 (Homo sapiens) [1]
inactive: all other assays above

CCCCC(S)C(C)CO (centres undefined)
not listed: OR4C3 | OR4C45 (Homo sapiens) [2]
inactive: all other assays above

CC1=C(O)C(=O)C(C)O1 (centres undefined)
not listed: OR4C15 (Homo sapiens) | OR4C3 (Homo sapiens) | OR4C45 (Homo sapiens) [1]
inactive: all other assays above

CCCCCC(=O)C(C)C(C)=O (centres undefined)
not listed: OR4C3 | OR4C45 (Homo sapiens) [2]
inactive: all other assays above

CC(C)=CCCC(C)=CCO
inactive: OR4C3

CCCC(S)CCOC(C)=O (centres undefined)
not listed: OR4C15 (Homo sapiens) | OR4C3 (Homo sapiens) | OR4C45 (Homo sapiens) [1]
inactive: all other assays above

CCCCCCC=CCCC=O
not listed: OR4C3 | OR4C45 (Homo sapiens) [2]
inactive: all other assays above

CCC1OC(=O)C(O)=C1C (centres undefined)
not listed: OR4C15 (Homo sapiens) | OR4C3 (Homo sapiens) | OR4C45 (Homo sapiens) [1]
inactive: all other assays above

CC1CCCCCCCCCCCCC(=O)C1 (centres undefined)
not listed: OR4C3 | OR4C45 (Homo sapiens) [2]
inactive: all other assays above

CC(=O)c1c(C)c([N+](=O)[O-])c(C(C)(C)C)c([N+](=O)[O-])c1C
not listed: OR4C3 | OR4C45 (Homo sapiens) [2]
inactive: all other assays above

CCC1OC(C)=C(O)C1=O (centres undefined)
not listed: OR4C15 (Homo sapiens) | OR4C3 (Homo sapiens) | OR4C45 (Homo sapiens) [1]
inactive: all other assays above

Cc1cnc(C)c(C)n1
not listed: OR4C15 (Homo sapiens) | OR4C3 (Homo sapiens) | OR4C45 (Homo sapiens) [1]
inactive: all other assays above

CC(CO)CS (centres undefined)
not listed: OR4C3 | OR4C45 (Homo sapiens) [2]
inactive: all other assays above

CCCCCC(S)C(C)CO (centres undefined)
not listed: OR4C3 | OR4C45 (Homo sapiens) [2]
inactive: all other assays above
